Experimental data as given in ChEMBL document CHEMBL2046441, “Synthesis and SAR of 4-aminocyclopentapyrrolidines as N-type Ca²⁺ channel blockers with analgesic activity” (Bioorg Med Chem, 2012).

Legend:
Rattus norvegicus [1] = test: Analgesic activity in Sprague-Dawley rat acute inflammatory pain model assessed as inhibition of carrageenan-induced thermal hypersensitivity of paw withdrawal latency at 30 mg/kg, ip dosed 30 mins before thermal hypersensitivity assessment; type: functional; details: route intraperitoneal
Outline: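 Male Sprague-Dawley rats (200–350 g) received 3, 10 or 30 mg/kg ip in 10% DMSO/PEG 400, n = 6. Dosing was 30 min before testing, and testing was 2 h after intraplantar carrageenan in the right hind paw. Hargreaves radiant heat on 30 °C glass, 4.50 amp, 20.48 s cutoff; each paw tested 3 times ~5 min apart. PWL is the mean of the two shortest latencies.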

Rattus norvegicus [2] = test: Analgesic activity in Sprague-Dawley rat osteoarthritis pain model assessed as increase in maximum compressive grip force at 30 mg/kg, ip dosed 30 mins before grip force assessment; type: functional; details: route intraperitoneal
Outline: (§1)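 Male Sprague-Dawley rats (200–350 g) were tested at least 21 days after MIA injection. Dosing was 3, 10 or 30 mg/kg ip in 10% DMSO/PEG 400, 30 min before testing; n = 12 per group. Hindlimb grip force was measured twice ~2 min apart to get CFmax, normalised to body weight. Vehicle group set as 0%, age-matched naive group as 100%.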

Rattus norvegicus [3] = test: Analgesic activity in ip dosed Sprague-Dawley rat osteoarthritis pain model assessed as increase in maximum compressive grip force dosed 30 mins before grip force assessment; type: functional, organism-based; outline: as §1
Rattus norvegicus [4] = test: Analgesic activity in Sprague-Dawley rat persistent pain model assessed as inhibition of flinching behavior at 30 mg/kg, ip dosed 30 mins before formalin challenge measured for 20 mins following formalin challenge; type: functional; details: route intraperitoneal
Outline: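 Male Sprague-Dawley rats (200–350 g) were dosed ip in 10% DMSO/PEG 400 (3, 10, 30 mg/kg; n = 6) 30 min before formalin. They then received 50 µl of 5% formalin s.c. into the dorsal right hind paw. Flinches of the injected paw were counted 30–50 min after injection (phase II), sampling one 60 s period per 5 min interval.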

Rattus norvegicus [5] = test: Neurotoxicity in Sprague-Dawley rat assessed as induction of rotarod performance deficit at 3 to 30 mg/kg, ip and measured once animals were placed back on rotarod apparatus for 3 consecutive testing trials 30 mins following compound dosing; type: toxicity, organism-based; parameters: dose 3-30 mg/kg, route intraperitoneal; details: in vivo, 0.5 h
Outline: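 Male rats first receive three training sessions on an accelerating rod, 0–20 rpm over 60 s. Dosing is 3, 10, 30 mg/kg ip in 10% DMSO/PEG400, n = 6 per group. There are 3 consecutive trials at 30 min post-dose, recording fall latency with a 60 s cut-off.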

Rattus norvegicus [6] = test: Cardiovascular toxicity in anesthetized Sprague-Dawley rat assessed as changes in mean arterial pressure at 10 mg/kg, iv by hemodynamic function study; type: organism-based, Artery; parameters: dose 10 mg/kg, route intravenous; details: in vivo
Rattus norvegicus [7] = test: Cardiovascular toxicity in anesthetized Sprague-Dawley rat assessed as changes in heart rate at 10 mg/kg, iv by hemodynamic function study; type: organism-based; parameters: dose 10 mg/kg, route intravenous; details: in vivo
Rattus norvegicus [8] = test: Cardiovascular toxicity in anesthetized Sprague-Dawley rat assessed as changes in dp/dt rate at 10 mg/kg, iv by hemodynamic function study; type: organism-based; parameters: dose 10 mg/kg, route intravenous; details: in vivo
[9] = Therapeutic index, ratio of cardiovascular effect in Sprague-Dawley rat at 10 mg/kg, iv to EC50 for analgesic activity in ip dosed Sprague-Dawley rat osteoarthritis pain model; type: organism-based; parameters: dose 10 mg/kg, route intravenous; details: in vivo, read-out: TI
[10] = Inhibition of Voltage-dependent N-type calcium channel in human IMR32 cells by FLIPR based Ca(2+) flux assay; type: cell-based, IMR-32
Outline: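 IMR32 cells were plated at 120,000/well and grown 48 h at 37 °C, 5% CO₂. Cells were loaded with Calcium 4 dye in HBSS/1 mM HEPES pH 7.4 for 1.5 h at room temperature, with antagonists present for 1 h of loading.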

[11] = biological target: Voltage-gated L-type calcium channel (Rattus norvegicus, UniProt P22002+Q02485+P27732); test: Inhibition of L-type calcium channel in Sprague-Dawley rat aorta assessed as relaxation of Kcl-induced tissue contraction by aortic ring relaxation assay; type: tissue-based
[12] = Aqueous solubility of the compound; type: physicochemical; details: buffer
[13] = Protein binding in plasma; type: ADME, cell-free; details: read-out: PPB
[14] = Stability in human liver microsomes assessed as compound remaining measured after 30 mins; type: ADME, Microsome; details: read-out: Stability
Outline: (§2)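 Compound is incubated with human or rat liver microsomes, and percent parent remaining is measured after 30 min.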

[15] = Stability in rat liver microsomes assessed as compound remaining measured after 30 mins; type: ADME, Microsome; details: read-out: Stability; outline: as §2
[16] = Bioavailability in ip dosed Sprague-Dawley rat; type: ADME, organism-based; details: in vivo
[17] = biological target: Voltage-dependent N-type calcium channel subunit alpha-1B (Rattus norvegicus, UniProt Q02294); test: Inhibition of rat Cav2.2 expressed in HEK293 cells under inactivating depolarizing conditions at holding potential of -80 to -95 mV and stepped to 0 mV once every 5 seconds by whole cell patch clamp assay
Chain of Voltage-dependent N-type calcium channel subunit alpha-1B (Q02294 whole entry): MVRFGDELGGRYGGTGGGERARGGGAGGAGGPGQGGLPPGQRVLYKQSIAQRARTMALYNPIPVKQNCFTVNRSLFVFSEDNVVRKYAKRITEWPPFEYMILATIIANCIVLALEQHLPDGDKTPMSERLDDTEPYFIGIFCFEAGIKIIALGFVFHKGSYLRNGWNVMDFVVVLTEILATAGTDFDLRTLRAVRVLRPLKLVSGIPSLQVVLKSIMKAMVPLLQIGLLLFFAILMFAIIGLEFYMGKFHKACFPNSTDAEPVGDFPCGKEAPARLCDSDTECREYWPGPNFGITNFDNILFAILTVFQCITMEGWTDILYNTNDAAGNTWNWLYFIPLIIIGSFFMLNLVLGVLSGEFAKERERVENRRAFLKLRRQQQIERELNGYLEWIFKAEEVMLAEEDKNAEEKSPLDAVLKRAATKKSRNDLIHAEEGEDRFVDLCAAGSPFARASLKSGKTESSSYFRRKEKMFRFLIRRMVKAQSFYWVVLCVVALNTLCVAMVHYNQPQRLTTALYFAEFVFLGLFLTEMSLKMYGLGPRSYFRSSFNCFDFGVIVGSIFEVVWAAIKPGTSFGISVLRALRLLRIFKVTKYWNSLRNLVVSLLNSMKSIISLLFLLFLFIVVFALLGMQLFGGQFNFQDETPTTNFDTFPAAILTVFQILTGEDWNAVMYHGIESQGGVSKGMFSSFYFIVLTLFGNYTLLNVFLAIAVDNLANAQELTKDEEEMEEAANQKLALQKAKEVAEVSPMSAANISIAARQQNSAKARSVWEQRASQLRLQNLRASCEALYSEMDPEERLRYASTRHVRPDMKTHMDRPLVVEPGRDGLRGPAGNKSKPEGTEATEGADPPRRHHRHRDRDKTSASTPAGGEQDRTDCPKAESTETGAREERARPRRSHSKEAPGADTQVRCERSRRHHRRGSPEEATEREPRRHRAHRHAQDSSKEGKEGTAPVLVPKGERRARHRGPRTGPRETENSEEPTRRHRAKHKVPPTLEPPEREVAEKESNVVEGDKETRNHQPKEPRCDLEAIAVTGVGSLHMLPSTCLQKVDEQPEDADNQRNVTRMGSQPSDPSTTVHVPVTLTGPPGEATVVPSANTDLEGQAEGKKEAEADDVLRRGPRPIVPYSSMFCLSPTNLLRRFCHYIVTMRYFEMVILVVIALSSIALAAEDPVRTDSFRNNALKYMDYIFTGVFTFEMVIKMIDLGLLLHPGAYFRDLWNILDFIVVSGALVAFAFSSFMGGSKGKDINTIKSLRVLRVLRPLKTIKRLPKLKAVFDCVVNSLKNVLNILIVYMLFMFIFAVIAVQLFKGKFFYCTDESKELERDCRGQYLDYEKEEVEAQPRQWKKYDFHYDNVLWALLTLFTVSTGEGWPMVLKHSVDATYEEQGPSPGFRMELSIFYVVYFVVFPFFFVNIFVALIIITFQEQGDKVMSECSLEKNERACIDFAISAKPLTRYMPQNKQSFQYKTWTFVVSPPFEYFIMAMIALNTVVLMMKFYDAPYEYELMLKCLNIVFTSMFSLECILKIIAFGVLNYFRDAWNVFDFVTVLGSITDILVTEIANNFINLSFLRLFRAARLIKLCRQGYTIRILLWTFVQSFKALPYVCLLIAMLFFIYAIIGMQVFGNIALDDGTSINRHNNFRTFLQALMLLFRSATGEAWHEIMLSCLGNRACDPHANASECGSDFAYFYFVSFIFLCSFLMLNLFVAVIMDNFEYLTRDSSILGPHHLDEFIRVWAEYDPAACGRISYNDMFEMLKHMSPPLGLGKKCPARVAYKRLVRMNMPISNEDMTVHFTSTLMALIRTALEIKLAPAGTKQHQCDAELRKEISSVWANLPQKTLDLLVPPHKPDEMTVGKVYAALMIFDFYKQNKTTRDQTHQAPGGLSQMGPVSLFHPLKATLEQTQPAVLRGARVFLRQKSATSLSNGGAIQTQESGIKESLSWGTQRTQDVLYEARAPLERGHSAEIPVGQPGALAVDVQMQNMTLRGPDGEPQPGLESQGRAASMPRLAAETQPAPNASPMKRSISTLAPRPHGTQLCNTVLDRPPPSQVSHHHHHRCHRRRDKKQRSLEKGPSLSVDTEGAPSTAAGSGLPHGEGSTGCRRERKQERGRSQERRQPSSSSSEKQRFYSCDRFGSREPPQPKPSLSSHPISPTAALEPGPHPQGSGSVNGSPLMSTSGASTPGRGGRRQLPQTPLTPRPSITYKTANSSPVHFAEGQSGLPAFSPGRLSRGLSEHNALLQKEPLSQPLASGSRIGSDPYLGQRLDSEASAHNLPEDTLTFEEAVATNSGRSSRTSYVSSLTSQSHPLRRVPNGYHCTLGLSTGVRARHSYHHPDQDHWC

Rattus norvegicus [18] = test: Analgesic activity in Sprague-Dawley rat persistent pain model assessed as inhibition of flinching behavior at 10 mg/kg, ip dosed 30 mins before formalin challenge measured for 20 mins following formalin challenge
[19] = Inhibition of L-type calcium channel in mouse ND7/23 cells by FLIPR based Ca(2+) flux assay; type: cell-based
Outline: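 ND7/23 cells were grown in DMEM with 10% heat-inactivated FBS and seeded at 5.0 × 10⁴ cells/well. After 24 h at 37 °C, 5% CO₂, cells were loaded with calcium dye in HBSS/20 mM HEPES pH 7.4 for 1.5 h at room temperature. Compounds were added for 3 min, then channels were activated with HBSS containing 50 mM KCl/2.5 mM CaCl₂.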

Rattus norvegicus [20] = test: Analgesic activity in ip dosed Sprague-Dawley rat acute inflammatory pain model assessed as reduction in carrageenan-induced thermal hypersensitivity of paw withdrawal latency dosed 30 mins before thermal hypersensitivity assessment; type: functional, organism-based
Outline: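 Male rats 200–350 g; 10% DMSO/PEG400 vehicle; doses 3, 10, 30 mg/kg ip, n = 6. Carrageenan is injected into the plantar surface of the right hind paw. After 2 h, a Hargreaves radiant heat stimulus is applied on 30 °C glass, with cut-off 20.48 s. Both paws are tested in 3 trials about 5 min apart. Latency is taken as the mean of the two shortest readings.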

[21] = biological target: Voltage-dependent N-type calcium channel subunit alpha-1B (Rattus norvegicus) (UniProt Q02294); details: HEK293, 0.3 uM
Chain of Voltage-dependent N-type calcium channel subunit alpha-1B (Rattus norvegicus) (Q02294 whole entry, looked up): as the sequence (Q02294 whole entry) above

[22] = biological target: Voltage-dependent N-type calcium channel subunit alpha-1B (Rattus norvegicus) (UniProt Q02294); details: HEK293, 0.3 uM; remark: listed apart in the source
[23] = Homo sapiens, IMR-32, read-out: pIC50 (converted)
[24] = Homo sapiens, IMR-32, read-out: IC50

| Compound | IC50 [10, 23] [µM] | IC50 [10, 24] [µM] | IC50 ([19]; read-out: IC50) [µM] | IC50 ([19]; read-out: pIC50 (converted)) [µM] | also measured |
| --- | --- | --- | --- | --- | --- |
| O=C(N[C@H]1CC[C@H]2CN(Cc3cccc(C(F)(F)F)c3)C[C@H]21)C(C1CCCCC1)C1CCCCC1 [listing 1 of 2 here] | 0.468 | – | – | – | Emax at 30 mg/kg (Rattus norvegicus [1]): 67%; Emax at 30 mg/kg (Rattus norvegicus [2]): 87%; EC50 (Rattus norvegicus [3]): 2 µM; inhibition in vivo at 30 mg/kg (Rattus norvegicus [4]): 51%; Activity (Rattus norvegicus [5]): Non-toxic; Activity (Rattus norvegicus [6]): Non-toxic; Activity (Rattus norvegicus [7]): Non-toxic; Activity (Rattus norvegicus [8]): Non-toxic; selectivity ratio [9]: > 15; IC50 ([10]; imr-32, read-out: IC50): 0.46 µM; EC50 [11]: 46 µM; inhibition (INH) ([11]; rat): Dose-dependent effect; solubility [12]: < 3 µM; fraction unbound [13]: < 0.01; remaining at 0.5 h [14]: < 5%; remaining at 0.5 h [15]: < 5%; bioavailability [16]: 41%; IC50 [17]: 0.041 µM; inhibition in vivo at 10 mg/kg (Rattus norvegicus [18]): 51% |
| O=C(N[C@H]1CC[C@H]2CN(Cc3ccccc3)C[C@H]21)C(C1CCCCC1)C1CCCCC1 | – | – | – | – | pIC50 ([10]; imr-32): 4.78; IC50 ([10]; imr-32, read-out: IC50): 16.5 µM |
| O=C(N[C@H]1CC[C@H]2CN(Cc3ccccc3F)C[C@H]21)C(C1CCCCC1)C1CCCCC1 | 1.12 | 1.12 | > 30 | – | – |
| O=C(N[C@H]1CC[C@H]2CN(Cc3cccc(F)c3)C[C@H]21)C(C1CCCCC1)C1CCCCC1 | 0.977 | 0.99 | > 30 | – | – |
| O=C(N[C@H]1CC[C@H]2CN(Cc3ccc(F)cc3)C[C@H]21)C(C1CCCCC1)C1CCCCC1 | 0.741 | 0.74 | 22.9 | 22.9 | – |
| O=C(N[C@H]1CC[C@H]2CN(Cc3ccccc3C(F)(F)F)C[C@H]21)C(C1CCCCC1)C1CCCCC1 | 2.45 | 2.43 | > 30 | – | – |
| O=C(N[C@H]1CC[C@H]2CN(Cc3cccc(OC(F)(F)F)c3)C[C@H]21)C(C1CCCCC1)C1CCCCC1 | 0.417 | 0.51 | > 30 | – | – |
| Cc1cccc(CN2C[C@@H]3CC[C@H](NC(=O)C(C4CCCCC4)C4CCCCC4)[C@@H]3C2)c1 | 0.851 | 0.86 | 22.3 | 22.4 | – |
| O=C(N[C@@H]1CC[C@@H]2CN(Cc3cccc(C(F)(F)F)c3)C[C@@H]21)C(C1CCCCC1)C1CCCCC1 | – | 1.4 | > 30 | – | – |
| O=C(N[C@H]1CC[C@H]2CN(Cc3cccc(C(F)(F)F)c3)C[C@H]21)C(C1CCCCC1)C1CCCCC1 [listing 2 of 2 here] | – | – | – | – | Activity (Rattus norvegicus [20]): Dose-dependent effect; Activity (Rattus norvegicus [3]): Dose-dependent effect; inhibition [21]: 49%; inhibition [22]: 77% |
| O=C(N[C@@H]1CC[C@@H]2CN(Cc3ccccc3)C[C@@H]21)C(c1ccccc1)C1CCCCC1 (mixture of isomers) | 1.07 | 1.06 | > 30 | – | – |
| CC(C)C(C(=O)N[C@@H]1CC[C@@H]2CN(Cc3ccccc3)C[C@@H]21)c1ccccc1 (mixture of isomers) | 1.48 | 1.46 | 7.21 | 7.24 | – |
| CC(C)C(C(=O)N[C@H]1CC[C@H]2CN(Cc3cccc(C(F)(F)F)c3)C[C@H]21)c1ccccc1 (mixture of isomers) | 0.355 | 0.36 | 5 | 5.01 | – |
| O=C(N[C@H]1CC[C@H]2CN(Cc3ccccc3)C[C@H]21)C1(c2ccccc2)CCCC1 (racemic) | 1.95 | 1.93 | 4.84 | 4.79 | – |
| CCC(CC)C(=O)N[C@H]1CC[C@H]2CN(Cc3cccc(C(F)(F)F)c3)C[C@H]21 (racemic) | 2.09 | 2.07 | 19 | 19.1 | – |
| O=C(N[C@H]1CC[C@H]2CN(Cc3cccc(C(F)(F)F)c3)C[C@H]21)C1CCCCC1 (racemic) | 1.26 | 1.26 | 16.1 | 16.2 | – |
| O=C(N[C@H]1CC[C@H]2CN(Cc3cccc(C(F)(F)F)c3)C[C@H]21)C1CCCCCC1 (racemic) | 0.562 | 0.56 | 9.3 | 13.8 | – |
| O=C(N[C@H]1CC[C@H]2CN(Cc3cccc(C(F)(F)F)c3)C[C@H]21)C(c1ccccc1)c1ccccc1 (racemic) | 0.661 | 0.67 | 6.3 | 6.31 | – |
| O=C(N[C@H]1CC[C@H]2CN(Cc3cccc(C(F)(F)F)c3)C[C@H]21)C(C1CCCCC1)C1CCCCC1 (relative stereo) | – | – | > 30 | – | pIC50 ([10]; imr-32): 5.97; IC50 ([10]; imr-32, read-out: IC50): 1.07 µM |
| O=C(N[C@H]1CC[C@H]2CN(Cc3ccccc3)C[C@H]21)C(C1CCCCC1)C1CCCCC1 (relative stereo) | – | – | > 30 | – | pIC50 ([10]; imr-32): 5.33; IC50 ([10]; imr-32, read-out: IC50): 4.67 µM |
| O=C(N[C@H]1CC[C@H]2CN(Cc3ccccc3)C[C@H]21)C(c1ccccc1)C1CCCC1 (relative stereo) | 0.933 | 0.92 | 5.15 | 5.13 | – |
| O=C(N[C@H]1CC[C@H]2CN(Cc3ccccc3)C[C@H]21)C1(c2ccccc2)CCCCC1 (relative stereo) | 1.02 | 1.04 | 5.56 | 5.62 | – |
| CCCC(CCC)C(=O)N[C@H]1CC[C@H]2CN(Cc3cccc(C(F)(F)F)c3)C[C@H]21 (relative stereo) | 0.955 | 0.95 | 20.1 | 20.4 | – |
| O=C(N[C@H]1CC[C@H]2CN(Cc3cccc(C(F)(F)F)c3)C[C@H]21)C1CCCC1 (relative stereo) | 2.29 | 2.31 | 12.8 | 12.9 | – |
| O=C(N[C@H]1CC[C@H]2CN(Cc3cccc(C(F)(F)F)c3)C[C@H]21)C(c1ccc(F)cc1)c1ccc(F)cc1 (relative stereo) | 0.646 | 0.64 | 7.1 | 7.08 | – |
